Test results as given in ChEMBL document CHEMBL1126914 (J Med Chem, 1993).
Square brackets hold non-standard residues; d marks the D form. Peptide text beside a SMILES is read from it. Tic = O=C(O)[C@@H]1Cc2ccccc2CN1; Aic = NC1(C(=O)O)Cc2ccccc2C1

Tests used:
Mu-type opioid receptor = Mu-type opioid receptor (Rattus norvegicus, UniProt P33535); assay: Binding affinity was determined on mu [3H]DAGO site in rat brain synaptosomes by radioreceptor assay; assay type: subcellular
Summary of the method: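 μ sites labelled with 0.68 nM [3H]DAGO; rat brain (minus cerebella) P2 synaptosomes, preincubated to remove endogenous opioids, 1.6 mg protein; 2 h at 22 °C in duplicate. Nonspecific defined with 1 μM DAGO. Rapid filtration on GF/C filters, washes with ice-cold buffered BSA; scintillation counting; Ki via Cheng–Prusoff from IC50.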

[1] = target: Delta-type opioid receptor (Rattus norvegicus, UniProt P33533); assay: Binding affinity was determined on delta [3H]DPDPE site in rat brain synaptosomes by radioreceptor assay; assay type: subcellular
Chain of Delta-type opioid receptor (P33533 whole entry): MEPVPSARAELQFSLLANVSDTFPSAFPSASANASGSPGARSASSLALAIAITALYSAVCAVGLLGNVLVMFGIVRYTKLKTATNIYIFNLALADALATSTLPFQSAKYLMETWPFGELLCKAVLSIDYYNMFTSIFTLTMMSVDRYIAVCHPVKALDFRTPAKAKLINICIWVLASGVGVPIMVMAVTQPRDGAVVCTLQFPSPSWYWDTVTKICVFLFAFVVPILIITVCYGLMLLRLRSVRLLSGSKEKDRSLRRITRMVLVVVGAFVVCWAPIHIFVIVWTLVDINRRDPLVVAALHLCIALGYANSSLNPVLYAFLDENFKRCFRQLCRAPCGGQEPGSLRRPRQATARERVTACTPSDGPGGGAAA
Summary of the method: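 δ sites labelled with 0.62 nM [3H]DPDPE; rat brain (minus cerebella) P2 synaptosomes, preincubated to remove endogenous opioids, 1.6 mg protein; 2 h at 22 °C in duplicate. Nonspecific defined with 1 μM DPDPE. Rapid filtration on GF/C filters with ice-cold buffered BSA washes; liquid scintillation counting; Ki from IC50 by Cheng–Prusoff.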

[2] = Bioselectivity ratio of compound as guinea pig ileum to mouse vas deferens was determined; assay type: functional
Summary of the method: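 GPI/MVD ratio of IC50s. GPI: 2–3 cm segments in Krebs with 70 μM hexamethonium and 0.125 μM mepyramine, 36 °C, 95% O2/5% CO2; transmural 0.5 ms, 0.1 Hz pulses at 1.5× maximal (~30 V); isotonic recording. MVD: 33 °C, field stimulation 0.1 Hz, 1 ms, 40 V; isometric recording. IC50 is 50% twitch inhibition, from four experiments.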

Chain of Mu-type opioid receptor (P33535 whole entry): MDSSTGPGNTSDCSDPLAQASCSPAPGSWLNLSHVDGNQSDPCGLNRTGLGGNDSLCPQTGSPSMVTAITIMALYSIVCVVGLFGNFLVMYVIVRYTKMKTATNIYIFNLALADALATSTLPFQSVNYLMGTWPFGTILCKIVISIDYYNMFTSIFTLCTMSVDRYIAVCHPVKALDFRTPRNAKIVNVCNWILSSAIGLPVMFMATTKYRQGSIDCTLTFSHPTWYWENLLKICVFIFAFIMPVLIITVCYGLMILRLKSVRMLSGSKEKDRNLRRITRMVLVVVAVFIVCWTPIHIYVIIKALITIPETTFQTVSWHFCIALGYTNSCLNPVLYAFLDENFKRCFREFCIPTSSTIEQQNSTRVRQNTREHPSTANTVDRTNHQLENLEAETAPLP

## CC(C)[C@H](NC(=O)[C@H](CC(=O)O)NC(=O)C1(NC(=O)[C@@H](C)NC(=O)[C@@H](N)Cc2ccc(O)cc2)Cc2ccccc2C1)C(=O)N[C@H](C(=O)NCC(N)=O)C(C)C (H-Y[dA][Aic]DVVG-NH2)
Mu-type opioid receptor
  Ki: 56.2 nM
[1]
  Ki: 0.2 nM
[2]
  Ratio: 900

## CC(C)[C@H](NC(=O)[C@H](CC(=O)O)NC(=O)[C@H](Cc1cnc[nH]1)NC(=O)[C@@H](C)NC(=O)[C@@H](N)Cc1ccc(O)cc1)C(=O)N[C@H](C(=O)NCC(N)=O)C(C)C
Mu-type opioid receptor
  Ki: 3720 nM
[1]
  Ki: 45.5 nM

## CC(C)[C@H](NC(=O)[C@H](CC(=O)O)NC(=O)C1(NC(=O)[C@@H](C)NC(=O)[C@@H](N)Cc2ccc(O)cc2)CCc2ccccc2C1)C(=O)N[C@H](C(=O)NCC(N)=O)C(C)C (single isomer, unassigned; 15a)
Mu-type opioid receptor
  Ki: 82.3 nM
[1]
  Ki: 0.12 nM
[2]
  Ratio: 606

## COc1ccc(C[C@H](NC(=O)[C@@H](C)NC(=O)[C@@H](N)Cc2ccc(O)cc2)C(=O)N[C@@H](CC(=O)O)C(=O)N[C@H](C(=O)N[C@H](C(=O)NCC(N)=O)C(C)C)C(C)C)cc1
Mu-type opioid receptor
  Ki: 526 nM
[1]
  Ki: 45.4 nM

## CC(C)[C@H](NC(=O)[C@H](CC(=O)O)NC(=O)[C@H](Cc1ccc(O)cc1)NC(=O)[C@@H](C)NC(=O)[C@@H](N)Cc1ccc(O)cc1)C(=O)N[C@H](C(=O)NCC(N)=O)C(C)C
Mu-type opioid receptor
  Ki: 1180 nM
[1]
  Ki: 34 nM

## CC(C)[C@H](NC(=O)[C@H](CC(=O)O)NC(=O)[C@](C)(Cc1ccccc1)NC(=O)[C@@H](C)NC(=O)[C@@H](N)Cc1ccc(O)cc1)C(=O)N[C@H](C(=O)NCC(N)=O)C(C)C (single isomer, unassigned; 6a)
Mu-type opioid receptor
  Ki: 3400 nM
[1]
  Ki: 48.6 nM
[2]
  Ratio: >20

## CC(C)[C@H](NC(=O)[C@H](CC(=O)O)NC(=O)[C@@H](NC(=O)[C@@H](C)NC(=O)[C@@H](N)Cc1ccc(O)cc1)c1ccccc1)C(=O)N[C@H](C(=O)NCC(N)=O)C(C)C
Mu-type opioid receptor
  Ki: 3750 nM
[1]
  Ki: 2.85 nM

## CC(C)[C@H](NC(=O)[C@H](CC(=O)O)NC(=O)[C@](C)(Cc1ccccc1)NC(=O)[C@@H](C)NC(=O)[C@@H](N)Cc1ccc(O)cc1)C(=O)N[C@H](C(=O)NCC(N)=O)C(C)C (single isomer, unassigned; 6)
Mu-type opioid receptor
  Ki: 1360 nM
[1]
  Ki: 69.1 nM
[2]
  Ratio: >18

## CC(C)[C@H](NC(=O)[C@H](CC(=O)O)NC(=O)/C(=C\c1ccccc1)NC(=O)[C@@H](C)NC(=O)[C@@H](N)Cc1ccc(O)cc1)C(=O)N[C@H](C(=O)NCC(N)=O)C(C)C
Mu-type opioid receptor
  Ki: 114 nM
[1]
  Ki: 4.23 nM

## CC(C)[C@H](NC(=O)[C@H](CC(=O)O)NC(=O)[C@H](Cc1c[nH]c2ccccc12)NC(=O)[C@@H](C)NC(=O)[C@@H](N)Cc1ccc(O)cc1)C(=O)N[C@H](C(=O)NCC(N)=O)C(C)C
Mu-type opioid receptor
  Ki: 323 nM
[1]
  Ki: 2.34 nM

## CC(C)[C@H](NC(=O)[C@H](CC(=O)O)NC(=O)[C@H](Cc1ccc2ccccc2c1)NC(=O)[C@@H](C)NC(=O)[C@@H](N)Cc1ccc(O)cc1)C(=O)N[C@H](C(=O)NCC(N)=O)C(C)C
Mu-type opioid receptor
  Ki: 770 nM
[1]
  Ki: 10.7 nM

## CC(C)[C@H](NC(=O)[C@H](CC(=O)O)NC(=O)C1(NC(=O)[C@@H](C)NC(=O)[C@@H](N)Cc2ccc(O)cc2)CCc2ccccc2C1)C(=O)N[C@H](C(=O)NCC(N)=O)C(C)C (single isomer, unassigned; 15)
Mu-type opioid receptor
  Ki: 178 nM
[1]
  Ki: 0.07 nM
[2]
  Ratio: 3522

## CC(C)[C@H](NC(=O)[C@H](CC(=O)O)NC(=O)[C@@H]1Cc2ccccc2CN1C(=O)[C@@H](C)NC(=O)[C@@H](N)Cc1ccc(O)cc1)C(=O)N[C@H](C(=O)NCC(N)=O)C(C)C (H-Y[dA][Tic]DVVG-NH2)
Mu-type opioid receptor
  Ki: 7810 nM
[1]
  Ki: 90.2 nM
[2]
  Ratio: >65

## CC(C)[C@H](NC(=O)[C@H](CC(=O)O)NC(=O)[C@H](CCc1ccccc1)NC(=O)[C@@H](C)NC(=O)[C@@H](N)Cc1ccc(O)cc1)C(=O)N[C@H](C(=O)NCC(N)=O)C(C)C
Mu-type opioid receptor
  Ki: 326 nM
[1]
  Ki: 4.84 nM

## CC(C)[C@H](NC(=O)[C@H](CC(=O)O)NC(=O)[C@H](Cc1cccc2ccccc12)NC(=O)[C@@H](C)NC(=O)[C@@H](N)Cc1ccc(O)cc1)C(=O)N[C@H](C(=O)NCC(N)=O)C(C)C
Mu-type opioid receptor
  Ki: 279 nM
[1]
  Ki: 0.61 nM

## CC(C)[C@H](NC(=O)[C@H](CC(=O)O)NC(=O)[C@H](Cc1ccccc1)NC(=O)[C@@H](C)NC(=O)[C@@H](N)Cc1ccc(O)cc1)C(=O)N[C@H](C(=O)NCC(N)=O)C(C)C [DELTORPHIN C]
Mu-type opioid receptor
  Ki: 205 nM
[1]
  Ki: 0.31 nM

## CC(C)[C@H](NC(=O)[C@H](CC(=O)O)NC(=O)[C@H](Cc1ccccc1)N(C)C(=O)[C@@H](C)NC(=O)[C@@H](N)Cc1ccc(O)cc1)C(=O)N[C@H](C(=O)NCC(N)=O)C(C)C
Mu-type opioid receptor
  Ki: 19000 nM
[1]
  Ki: 284 nM
